# Results taken from ChEMBL document CHEMBL1156927, “New pterocarpanquinones: synthesis, antineoplasic activity on cultured human malignant cell lines and TNF-alpha modulation in human PBMC cells” (Bioorg Med Chem, 2010).
# Activity calls are given as the source filed them. The calls are words filed in the database; no cut-off is given here.
# Columns and labels:
# [1] = system: HL-60; assay: Growth inhibition of human HL60 cells after 72 hrs by MTT assay; format: functional, cell-based; conditions: HL-60, 72 h
# In short: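 2 × 10⁴ cells/mL seeded in drug-free medium or medium with a range of compound concentrations, 72 h at 37 °C, 5% CO₂. MTT read-out: 3 h incubation, formazan dissolved in DMSO, A490. IC50 = concentration inhibiting growth by 50%. Mean of three independent experiments, triplicate wells.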
# [2] = system: K562; assay: Growth inhibition of human K562 cells after 24 to 72 hrs by MTT assay; format: functional, cell-based
# In short: (§1)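 Leukemic lines in medium with 50 µM β-mercaptoethanol, 25 mM Hepes pH 7.4, antibiotics and 10% heat-inactivated FCS (Daudi 20% FCS; Lucena-1 kept with 60 nM vincristine to maintain MDR phenotype). Cells exposed to compound for 24, 48 or 72 h. Viability by MTT: 3 h at 37 °C, DMSO solubilisation, absorbance at 490 nm.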
# [3] = system: Daudi; assay: Growth inhibition of human Daudi cells after 24 to 72 hrs by MTT assay; format: functional, cell-based; in short: as §1
# [4] = system: PBMC; assay: Growth inhibition of phytohemagglutinin-activated human PBMC cells after 24 to 72 hrs by MTT assay; format: cell-based
# [5] = Growth inhibition of human K562-Lucena 1 cells after 24 to 72 hrs by MTT assay; format: functional; in short: as §1
# [6] = system: A549; assay: Growth inhibition of human A549 cells after 72 hrs by MTT assay; format: functional, cell-based; conditions: A549, 72 h
# In short: (§2)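 Adherent lung cancer cells allowed to attach 24 h, then exposed to compound. 2 × 10⁴ cells/mL in drug-free or compound-containing medium, 72 h at 37 °C, 5% CO₂. MTT added, 3 h at 37 °C, formazan dissolved in DMSO, absorbance at 490 nm. IC50 from three independent experiments, each concentration in triplicate.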
# [7] = system: Raji; assay: Growth inhibition of human Raji cells after 24 to 72 hrs by MTT assay; format: functional, cell-based; in short: as §1
# [8] = Growth inhibition of human GLC4 cells after 72 hrs by MTT assay; format: functional, cell-based; conditions: GLC4, 72 h; in short: as §2
# [9] = system: Jurkat; assay: Growth inhibition of human Jurkat cells after 24 to 72 hrs by MTT assay; format: functional, cell-based; in short: as §1
# [10] = system: PBMC; assay: Antiinflammatory activity in human PBMC assessed reduction of LPS-stimulated TNFalpha production at 25 uM after 2 hrs by ELISA; format: functional, cell-based
# In short: (§3)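 PBMC at 10⁶ cells/mL stimulated with 2 µg/mL E. coli 055:B5 LPS for 2 h at 37 °C, 5% CO₂, co-incubated with vehicle (0.5% DMSO in RPMI 1640) or compound at several concentrations. TNF-α measured in supernatants. Three experiments, mean ± SEM.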
# [11] = system: PBMC; assay: Antiinflammatory activity in human PBMC assessed inhibition of LPS-stimulated TNFalpha production at 100 uM after 2 hrs by ELISA; format: functional; in short: as §3
# [12] = Toxicity in LPS-stimulated human PBMC cells assessed as cell viability at 100 uM; format: cell-based
# [13] = system: NCI-H460; assay: Growth inhibition of human H460 cells after 72 hrs by MTT assay; format: functional, cell-based; conditions: NCI-H460, 72 h; in short: as §2
smiles,measurement,setting,value
O=C1C2=C(OC[C@@H]3c4cc5c(cc4O[C@H]23)OCO5)C(=O)c2c1ccc(O)c2O,IC50,[1],2.1 µM
same,IC50,[2],2.95 µM
O=C1C2=C(C(=O)c3ccccc31)[C@H]1Oc3ccc([N+](=O)[O-])cc3[C@H]1CO2 (racemic),IC50,[1],0.4 µM
same,IC50,[2],3.48 µM
O=C1C2=C(C(=O)c3ccccc31)[C@H]1Oc3ccc(Cl)cc3[C@H]1CO2 (racemic),IC50,[1],4.87 µM
same,IC50,[2],6.77 µM
O=C1C2=C(C(=O)c3ccccc31)[C@H]1Oc3ccc(Br)cc3[C@H]1CO2 (racemic),IC50,[1],4.87 µM
same,IC50,[2],5.7 µM
COc1cc2c(cc1O)[C@H]1COC3=C(C(=O)c4ccccc4C3=O)[C@H]1O2 (racemic),IC50,[2],2.18 µM
CO[C@@]12[C@H](COC(N)=O)C3=C(C(=O)C(C)=C(N)C3=O)N1C[C@@H]1N[C@@H]12 [MITOMYCIN],IC50,[3],0.45 µM
same,IC50,[4],4.03 µM
same,IC50,[5],2.75 µM
same,IC50,[2],0.47 µM
O=C1C2=C(C(=O)c3ccccc31)[C@H]1Oc3ccccc3[C@H]1CO2 [PTEROCARPANQUINONE],IC50,[3],3.1 µM
same,IC50,[6],11.2 µM
same,IC50,[7],3.32 µM
same,IC50,[8],5.17 µM
same,IC50,[9],6.77 µM
same,inhibition,[10],Active
same,inhibition at 100 µM,[11],100%
same,IC50,[1],2 µM
same,IC50,[4],> 20 µM
same,IC50,[5],2.75 µM
same,viability at 100 µM,[12],> 70%
same,IC50,[2],1.67 µM
same,IC50,[13],12.9 µM
